Results as given in ChEMBL document CHEMBL1938269, “Synthesis and biological evaluation of 7-O-modified oroxylin A derivatives” (Bioorg Med Chem Lett, 2012).
Active and inactive are the calls of the source. The rule behind the calls is not given here.

How the values were obtained:
[1] = tested on: HepG2; assay: Antiproliferative activity against human HepG2 cells after 48 hrs by MTT assay; type: functional, cell-based; conditions: HepG2, 48 h
[2] = tested on: HCT-116; assay: Antiproliferative activity against human HCT116 cells after 48 hrs by MTT assay; type: functional, cell-based; conditions: HCT-116, 48 h
[3] = Antiproliferative activity against human BCG823 cells after 48 hrs by MTT assay; type: functional, cell-based; conditions: BCG823, 48 h
[4] = tested on: HepG2; assay: Ratio of oroxylin A IC50 to compound IC50 for human HepG2 cells; type: functional
[5] = tested on: HCT-116; assay: Ratio of oroxylin A IC50 to compound IC50 for human HCT116 cells; type: functional
[6] = Ratio of oroxylin A IC50 to compound IC50 for human BCG823 cells; type: functional
[7] = tested on: HepG2; assay: Induction of apoptosis in human HepG2 cells assessed as early apoptotic cells at 1 uM after 72 hrs by annexin-V FITC and PI staining based flow cytometry (reference value: 1.4 +/- 0.1%); type: functional
[8] = tested on: HepG2; assay: Induction of apoptosis in human HepG2 cells assessed as early apoptotic cells at 2 uM after 72 hrs by annexin-V FITC and PI staining based flow cytometry (reference value: 1.4 +/- 0.1%); type: functional
[9] = tested on: HepG2; assay: Induction of apoptosis in human HepG2 cells assessed as early apoptotic cells at 4 uM after 72 hrs by annexin-V FITC and PI staining based flow cytometry (reference value: 1.4 +/- 0.1%); type: functional
[10] = tested on: HepG2; assay: Induction of apoptosis in human HepG2 cells assessed as non-viable necrotic cells at 1 uM after 72 hrs by annexin-V FITC and PI staining based flow cytometry (reference value: 2.7 +/- 0.1%); type: functional
[11] = tested on: HepG2; assay: Induction of apoptosis in human HepG2 cells assessed as non-viable necrotic cells at 2 uM after 72 hrs by annexin-V FITC and PI staining based flow cytometry (reference value: 2.7 +/- 0.1%); type: functional
[12] = tested on: HepG2; assay: Induction of apoptosis in human HepG2 cells assessed as non-viable necrotic cells at 4 uM after 72 hrs by annexin-V FITC and PI staining based flow cytometry (reference value: 2.7 +/- 0.1%); type: functional
[13] = tested on: HepG2; assay: Induction of apoptosis in human HepG2 cells assessed as viable cells at 1 uM after 72 hrs by annexin-V FITC and PI staining based flow cytometry (reference value: 94.5 +/- 0.6%); type: functional; conditions: HepG2, 72 h, read-out: Activity
[14] = tested on: HepG2; assay: Induction of apoptosis in human HepG2 cells assessed as viable cells at 2 uM after 72 hrs by annexin-V FITC and PI staining based flow cytometry (reference value: 94.5 +/- 0.6%); type: functional; conditions: HepG2, 72 h, read-out: Activity
[15] = tested on: HepG2; assay: Induction of apoptosis in human HepG2 cells assessed as viable cells at 4 uM after 72 hrs by annexin-V FITC and PI staining based flow cytometry (reference value: 94.5 +/- 0.6%); type: functional; conditions: HepG2, 72 h, read-out: Activity
[16] = tested on: HepG2; assay: Induction of apoptosis in human HepG2 cells assessed as late apoptotic cells at 1 uM after 72 hrs by annexin-V FITC and PI staining based flow cytometry (reference value: 1.4 +/- 0.0%); type: functional
[17] = tested on: HepG2; assay: Induction of apoptosis in human HepG2 cells assessed as late apoptotic cells at 2 uM after 72 hrs by annexin-V FITC and PI staining based flow cytometry (reference value: 1.4 +/- 0.0%); type: functional
[18] = tested on: HepG2; assay: Induction of apoptosis in human HepG2 cells assessed as late apoptotic cells at 4 uM after 72 hrs by annexin-V FITC and PI staining based flow cytometry (reference value: 1.4 +/- 0.0%); type: functional
[19] = tested on: HepG2; assay: Induction of apoptosis in human HepG2 cells assessed as chromatin congregation and karyopyknosis at 1 to 4 uM after 72 hrs by DAPI staining-based fluorescent microscopy; type: functional, cell-based
Summary of the method: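 HepG2 cells exposed for 72 h, with untreated cells as control. Nuclei were stained with DAPI and viewed by fluorescence microscopy at 400×. Apoptotic cells were scored by chromatin congregation and karyopyknosis, seen as bright nuclear fluorescence. Arrows mark apoptotic cells.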

IC50 [1] | IC50 [2] | Structure (SMILES) | IC50 [3] | further results
6.8 µM | 22.1 µM | COc1c(OCCCN2CCCCC2)cc2oc(-c3ccccc3)cc(=O)c2c1O | 9.7 µM | –
20.5 µM | 26.6 µM | COc1c(OCCCN2CCCC2)cc2oc(-c3ccccc3)cc(=O)c2c1O | 12 µM | –
2.4 µM | 3 µM | COc1c(OCCCCN2CCCCC2)cc2oc(-c3ccccc3)cc(=O)c2c1O | 6.6 µM | Ratio IC50 [4]: 5; Ratio IC50 [5]: 5; Ratio IC50 [6]: 5; Activity [7]: 3.4%; Activity [8]: 6.5%; Activity [9]: 14%; Activity [10]: 5.8%; Activity [11]: 2.7%; Activity [12]: 37.5%; viability at 1 µM [13]: 88.9%; viability at 2 µM [14]: 87.2%; viability at 4 µM [15]: 30.6%; Activity [16]: 1.9%; Activity [17]: 3.5%; Activity [18]: 17.9%; Activity [19]: Active
22.7 µM | 33.9 µM | COc1c(O)cc2oc(-c3ccccc3)cc(=O)c2c1O [OROXYLIN A] | 25.5 µM | –
18 µM | 23.4 µM | CCN(CC)CCCOc1cc2oc(-c3ccccc3)cc(=O)c2c(O)c1OC | 3.5 µM | –
12 µM | 39.6 µM | CCN(CC)CCOc1cc2oc(-c3ccccc3)cc(=O)c2c(O)c1OC | 13 µM | –
9.7 µM | 23.4 µM | COc1c(OCCN2CCCC2)cc2oc(-c3ccccc3)cc(=O)c2c1O | 22.7 µM | –
15.4 µM | 54.9 µM | COc1c(OCCN2CCN(C)CC2)cc2oc(-c3ccccc3)cc(=O)c2c1O | 20.5 µM | –
6.6 µM | 5.1 µM | CCN(CC)CCCCOc1cc2oc(-c3ccccc3)cc(=O)c2c(O)c1OC | 6.3 µM | Ratio IC50 [4]: 5; Ratio IC50 [5]: 5; Ratio IC50 [6]: 5
17.1 µM | 21.1 µM | COc1c(OCCN2CCCCC2)cc2oc(-c3ccccc3)cc(=O)c2c1O | 26.9 µM | –
50.6 µM | 32.4 µM | COc1c(OCCCCN2CCOCC2)cc2oc(-c3ccccc3)cc(=O)c2c1O | 26.8 µM | –
30.4 µM | 42.5 µM | COc1c(OCCCN2CCN(C)CC2)cc2oc(-c3ccccc3)cc(=O)c2c1O | 42.3 µM | –
74.8 µM | 52.4 µM | COc1c(OCCCN2CCOCC2)cc2oc(-c3ccccc3)cc(=O)c2c1O | 41.6 µM | –
67.6 µM | 56.3 µM | COc1c(OCCN2CCOCC2)cc2oc(-c3ccccc3)cc(=O)c2c1O | 38.2 µM | –
4.7 µM | 1.4 µM | COc1c(OCCCCN2CCCC2)cc2oc(-c3ccccc3)cc(=O)c2c1O | 9.5 µM | Ratio IC50 [4]: 5; Ratio IC50 [5]: 5; Ratio IC50 [6]: 5
27.2 µM | 12.5 µM | COc1c(OCCCCN2CCN(C)CC2)cc2oc(-c3ccccc3)cc(=O)c2c1O | 35.8 µM | –
